Assay results gathered from unrelated publications.
Each line is one published result; the experiments were not run side by side.
Target: Serine/threonine-protein kinase NLK (NLK, Homo sapiens, UniProt Q9UBE8)
Residues used in one study (Q9UBE8 1-527): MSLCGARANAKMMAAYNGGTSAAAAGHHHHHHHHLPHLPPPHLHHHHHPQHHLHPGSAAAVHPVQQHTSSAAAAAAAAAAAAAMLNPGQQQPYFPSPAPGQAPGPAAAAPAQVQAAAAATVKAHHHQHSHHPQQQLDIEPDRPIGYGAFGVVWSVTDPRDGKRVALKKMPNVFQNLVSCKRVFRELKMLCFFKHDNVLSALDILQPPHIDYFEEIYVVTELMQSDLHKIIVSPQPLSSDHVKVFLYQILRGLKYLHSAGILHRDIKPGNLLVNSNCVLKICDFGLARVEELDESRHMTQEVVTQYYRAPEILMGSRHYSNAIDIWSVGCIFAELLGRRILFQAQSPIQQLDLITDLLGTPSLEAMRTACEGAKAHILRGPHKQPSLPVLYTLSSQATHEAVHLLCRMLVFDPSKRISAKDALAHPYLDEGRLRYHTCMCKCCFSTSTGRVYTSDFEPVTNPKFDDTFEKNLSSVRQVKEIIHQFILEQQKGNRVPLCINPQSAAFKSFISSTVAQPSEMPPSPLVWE

SMILES	read-out	action	technique	concentration	endpoint	result
NS(=O)(=O)c1cc(NC(=O)Cc2ccccc2)ccc1Oc1cccc(Cl)c1	cell-free assay		competition with immobilised ligand	1 µM	remaining binding	100%
Cc1ccc(C(=O)Nc2ccc(CN3CCN(C)CC3)c(C(F)(F)F)c2)cc1C#Cc1cnc2cccnn12	cell-free assay			23.5 nM	remaining signal	52%
CCN(CC)CCNC(=O)c1c(C)[nH]c(/C=C2\C(=O)Nc3ccc(F)cc32)c1C	enzyme activity	inhibitor		10 µM	inhibition	7%
O=S(=O)(NC1CCC(c2cc(F)ccc2F)(S(=O)(=O)c2ccc(Cl)cc2)CC1)C(F)(F)F (stereo not shown)	cell-free assay		competition with immobilised ligand	1 µM	remaining binding	100%
CCCOc1ccc(OC)c(F)c1C(=O)c1ccc(C(=O)N[C@@H]2CNC[C@H]2NC(=O)c2ccc3[nH]ncc3c2)cc1	enzyme activity	inhibitor		10 µM	remaining activity	59%
Nc1ncnc2occ(-c3ccc(NC(=O)Nc4cc(C(F)(F)F)ccc4F)cc3)c12	cell-free assay			20 µM	remaining signal	19%
Fc1cccc(-n2cnc3c(NCc4nc5c(F)c(F)ccc5[nH]4)nc(N4CCOCC4)nc32)c1	binding		competition with immobilised ligand	10 µM	binding vs control	98%
O=C1NC(=O)c2cc(Nc3ccc(F)cc3)c(Nc3ccc(F)cc3)cc21	cell-free assay			0.5 µM	remaining signal	103%
CNC(=O)c1cc(Oc2ccc(NC(=O)Nc3ccc(Cl)c(C(F)(F)F)c3)cc2)ccn1	enzyme activity	inhibitor		0.3 µM	inhibition	-5%
Cc1sc(C(=O)NC2COC2)cc1-n1cc(NC(=O)Nc2c(F)cccc2Cl)cn1	enzyme activity	inhibitor		10 µM	remaining activity	85.2%
CC(=O)C1=C(C)N(c2cccc(C(F)(F)F)c2)C(=O)N[C@@H]1c1ccc(C#N)nc1	cell-free assay		competition with immobilised ligand	1 µM	remaining binding	93%
Cn1cncc1C1=CN(c2ncnc3[nH]cnc23)CCS1	enzyme activity	inhibitor	radiometric	50 nM	inhibition	19.6%
Cc1ccc(NC(=O)c2ccc(C)c(C(F)(F)F)c2)cc1C#Cc1nn(C2CCC(O)CC2)c2ncnc(N)c12 (stereo not shown)	cell-free assay			10 µM	remaining signal	82%
COc1cc(-c2cn(C3CCc4c(F)cccc4N(CC(F)(F)F)C3=O)nn2)ccc1-n1cnc(C)c1 (stereo not shown)	cell-free assay		competition with immobilised ligand	1 µM	remaining binding	100%
O=C1Nc2ccc(Cl)cc2C1=Cc1cc(Cl)c(O)c(Cl)c1	cell-free assay			0.5 µM	remaining signal	38.9%
CNC(=O)Nc1ccc2c(c1)CC[C@@]21OC(=O)N(CC(=O)N(Cc2ccc(F)cc2)[C@@H](C)C(F)(F)F)C1=O	binding		competition with immobilised ligand	1 µM	remaining binding	82%
Cc1ccc(Nc2nccc(N(C)c3ccc4c(C)n(C)nc4c3)n2)cc1S(N)(=O)=O	enzyme activity	inhibitor		0.3 µM	inhibition	19%
CS(=O)(=O)c1cc(C2(NC(=O)c3cncc4c3cnn4-c3ccc(F)cc3)CC2)ccn1	cell-free assay		competition with immobilised ligand	1 µM	remaining binding	100%
CC(C)(C)c1nc2c(s1)c1nc(N)ncc1c1ccc(NS(=O)(=O)c3c(F)cccc3F)c(F)c12	enzyme activity	inhibitor	radiometric	1 µM	remaining activity	91%
